Published values pooled from the literature.
Lines come from different studies, so protocols differ.
Cell line: PC-3
Effect on: cell growth or viability

SMILES | technique | tested at | inhibition [%]
O=C(Nc1cccc(S(=O)(=O)N2CCCC2)c1)C1CCCN(C(=O)c2cc(C(F)(F)F)cc(C(F)(F)F)c2)C1 (stereo not drawn) | WST-1 | 100 µM | 0
COc1ccc(C(=O)/C=C/c2cc3c(cc2Br)OCO3)cc1S(N)(=O)=O | SRB | 10 µM | 98
COc1cc(CNC(=O)CCCC/C=C/C(C)C)ccc1O | SRB | 10 µM | 19
COc1ccc(C(=O)/C=C/c2c(F)cccc2Cl)cc1S(N)(=O)=O | SRB | 10 µM | 81
COC(=O)c1cccc(NC(=O)C2CCCN(C(=O)c3cc(C(F)(F)F)cc(C(F)(F)F)c3)C2)c1 (stereo not drawn) | WST-1 | 100 µM | 0
COc1cccc(NC(=O)CN2C(=O)/C(=C/c3cccs3)SC2=S)c1 | MTT | 10 µM | 7.28
COc1ccc(C(=O)/C=C/c2cccc(Cl)c2)cc1S(N)(=O)=O | SRB | 10 µM | 68
COc1ccc(/C=C2\SC(=S)N(CC(=O)Nc3ccccc3)C2=O)cc1 | MTT | 10 µM | 25
Cn1cnnc1-c1cccc(NC(=O)C2CCCN(C(=O)c3cc(C(F)(F)F)cc(C(F)(F)F)c3)C2)c1 (stereo not drawn) | WST-1 | 100 µM | 0
O=C(CN1C(=O)/C(=C/c2ccncc2)SC1=S)Nc1ccccc1 | MTT | 10 µM | 5.33
CCc1cccc(NC(=O)C2CCCN(C(=O)c3cc(C(F)(F)F)cc(C(F)(F)F)c3)C2)c1 (stereo not drawn) | WST-1 | 100 µM | 0
O=C(CN1C(=O)/C(=C/c2cccc(F)c2)SC1=S)Nc1ccccc1 | MTT | 10 µM | 18.9
O=C1Nc2ccccc2C1=NNc1nnc2n1N=C(c1ccccc1)CS2 | SRB | 10 µM | 20
O=C(CN1C(=O)/C(=C/c2ccc(F)cc2)SC1=S)Nc1ccccc1 | MTT | 10 µM | 27.7
COc1ccc(C(=O)/C=C/c2ccccc2Br)cc1S(N)(=O)=O | SRB | 10 µM | 79
